Test results taken from ChEMBL document CHEMBL3352409, “Synthetic reactions with rare taccalonolides reveal the value of C-22,23 epoxidation for microtubule stabilizing potency” (J Med Chem, 2014).
Blank lines part the entries; values can stand above or below the molecule they belong to. Calls of active or inactive are those of the source. No cut-off for these calls is given here.

Assays:
[1] = test system: HeLa; assay: Ratio of taccalonolide A IC50 to compound IC50 for human HeLa cells by SRB assay; type: functional
[2] = test system: HeLa; assay: Antiproliferative activity against human HeLa cells up to 50 uM by SRB assay; type: functional, cell-based
In short: (§1)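 SRB assay in HeLa cells, IC50 from concentration-response; three independent experiments, each in triplicate, reported with standard deviation.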

[3] = test system: HeLa; assay: Antiproliferative activity against human HeLa cells by SRB assay; type: functional, cell-based; in short: as §1
[4] = test system: HeLa; assay: Ratio of taccalonolide AM IC50 to compound IC50 for human HeLa cells by SRB assay; type: functional
[5] = test system: Mus musculus; assay: Toxicity in human MDA-MB-231 cells xenografted nu/nu mouse assessed as weight loss at 0.75 mg/kg, ip on days 0, 3 and 7 measured on day 17; type: organism-based; design: dose 0.75 mg/kg, route intraperitoneal; settings: in vivo
In short: (§2)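 MDA-MB-231 fragments implanted bilaterally in female nu/nu mice; groups of 5, dosing started at mean tumor size 134 mm3. Compound given ip on days 0, 3 and 7, from a 1 mg/mL EtOH stock diluted at least 1:10 in 200 µL PBS. Tumor volume and weight measured 2-3 times weekly; 10 tumors averaged, with standard error; mice sacrificed day 21.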

[6] = target: T1, Tubulin (Sus scrofa) (UniProt P02554+P02550); assay: Binding affinity to purified porcine brain tubulin at 6 uM by turbidimetry
In short: (§3)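 Compound added from 100× EtOH stock (1% final EtOH). Polymerization started by shift to 37 °C and followed as turbidity at OD340.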

[7] = test system: HeLa; assay: Stabilization of microtubules in interphase human HeLa cells at 10 nM after 18 hrs by immunofluorescence microscopy; type: cell-based
In short: (§4)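 Interphase HeLa cells exposed to compound or EtOH vehicle for 18 h. Microtubules stained with a β-tubulin antibody and imaged by fluorescence microscopy.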

[8] = test system: MDA-MB-231; assay: Antitumor activity against human MDA-MB-231 cells xenografted in nu/nu mouse assessed as tumor growth inhibition at 0.75 mg/kg, ip on days 0, 3 and 7 measured on day 21; type: functional, organism-based; design: dose 0.75 mg/kg; in short: as §2
[9] = test system: Mus musculus; assay: Toxicity in human MDA-MB-231 cells xenografted nu/nu mouse assessed as weight loss at 0.25 mg/kg, ip on days 0 and 3 measured on day 17; type: organism-based; design: dose 0.25 mg/kg, route intraperitoneal; settings: in vivo
In short: (§5)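 MDA-MB-231 tumor fragments implanted bilaterally in female nu/nu mice; randomized groups of 5, dosing started at mean tumor size 134 mm3. Compound given ip at 0.25 mg/kg on days 0 and 3, from a 1.25 mg/mL EtOH stock diluted at least 1:10 in 200 µL PBS. Tumor volume and body weight recorded 2-3 times weekly; 10 tumors averaged, with standard error.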

[10] = test system: MDA-MB-231; assay: Antitumor activity against human MDA-MB-231 cells xenografted in nu/nu mouse assessed as tumor growth inhibition at 0.25 mg/kg, ip on days 0 and 3 measured on day 7; type: functional, organism-based; design: dose 0.25 mg/kg; in short: as §5
[11] = target: T1, Tubulin (Sus scrofa); assay: Binding affinity to purified porcine brain tubulin at 0.7 uM by turbidimetry; in short: as §3
[12] = test system: MDA-MB-231; assay: Antitumor activity against human MDA-MB-231 cells xenografted in nu/nu mouse assessed as tumor growth inhibition at 0.25 mg/kg, ip on days 0 and 3 measured after 17 days; type: functional, organism-based; design: dose 0.25 mg/kg; in short: as §5
[13] = test system: MDA-MB-231; assay: Antitumor activity against human MDA-MB-231 cells xenografted in nu/nu mouse assessed as tumor growth inhibition at 0.25 mg/kg, ip on days 0 and 3 measured after 1 week post final dose; type: functional, organism-based; design: dose 0.25 mg/kg; in short: as §5
[14] = test system: Mus musculus; assay: Toxicity in human MDA-MB-231 cells xenografted nu/nu mouse assessed as weight loss at 0.25 mg/kg, ip on days 0 and 3 measured on day 7; type: organism-based; design: dose 0.25 mg/kg, route intraperitoneal; settings: in vivo; in short: as §5
[15] = test system: Mus musculus; assay: Toxicity in human MDA-MB-231 cells xenografted nu/nu mouse assessed as mortality at 0.375 mg/kg, ip on days 0 and 3 measured on day 8 to day 11; type: organism-based; design: dose 0.375 mg/kg, route intraperitoneal; settings: in vivo
In short: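 Female nu/nu mice with bilateral MDA-MB-231 tumor fragment implants, groups of 5. Two doses were given on days 0 and 3, starting when mean tumor size was 134 mm3. Stock in 100% EtOH (1.25 mg/mL) was diluted at least 1:10 in 200 µL PBS just before ip injection. Mice were checked daily during dosing, weighed 2-3 times weekly, and scored for lethality after the last dose.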

[16] = test system: HeLa; assay: Stabilization of microtubules in interphase human HeLa cells at 4 nM after 18 hrs by immunofluorescence microscopy; type: cell-based; in short: as §4
[17] = test system: HeLa; assay: Ratio of taccalonolide B IC50 to compound IC50 for human HeLa cells by SRB assay; type: functional

T1 sequence (P02550 whole entry, looked up): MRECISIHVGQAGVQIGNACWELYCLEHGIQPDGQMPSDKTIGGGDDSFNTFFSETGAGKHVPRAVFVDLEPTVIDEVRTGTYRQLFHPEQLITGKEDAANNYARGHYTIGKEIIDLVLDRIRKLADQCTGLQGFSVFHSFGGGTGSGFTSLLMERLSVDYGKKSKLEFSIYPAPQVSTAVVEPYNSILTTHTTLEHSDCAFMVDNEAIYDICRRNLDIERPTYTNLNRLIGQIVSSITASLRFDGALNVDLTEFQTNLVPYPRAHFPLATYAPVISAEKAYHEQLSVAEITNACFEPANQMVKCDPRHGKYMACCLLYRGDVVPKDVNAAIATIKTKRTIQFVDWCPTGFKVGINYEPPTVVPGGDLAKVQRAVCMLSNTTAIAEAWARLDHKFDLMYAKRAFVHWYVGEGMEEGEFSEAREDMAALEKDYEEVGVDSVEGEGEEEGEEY
T1 sequence (P02554 whole entry, looked up): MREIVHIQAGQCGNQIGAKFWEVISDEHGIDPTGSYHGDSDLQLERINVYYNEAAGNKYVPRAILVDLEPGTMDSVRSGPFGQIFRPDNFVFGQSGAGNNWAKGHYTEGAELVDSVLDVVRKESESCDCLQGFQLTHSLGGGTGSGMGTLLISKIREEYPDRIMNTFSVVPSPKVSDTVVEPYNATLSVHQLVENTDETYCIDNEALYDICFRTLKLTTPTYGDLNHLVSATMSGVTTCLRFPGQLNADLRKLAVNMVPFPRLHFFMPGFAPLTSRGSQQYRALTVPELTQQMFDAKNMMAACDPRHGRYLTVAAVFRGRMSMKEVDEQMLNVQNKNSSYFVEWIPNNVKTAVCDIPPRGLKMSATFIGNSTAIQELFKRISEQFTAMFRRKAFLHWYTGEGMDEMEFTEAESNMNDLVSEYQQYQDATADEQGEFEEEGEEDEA

SMILES: CC(=O)O[C@@H]1[C@H]2[C@H]3[C@H]([C@H](OC(C)=O)[C@H](OC(C)=O)[C@]2(C)[C@H]2[C@H](C)[C@@H]4O[C@@]45OC(=O)[C@@](C)(O)[C@]5(C)[C@H]12)[C@]1(C)[C@H](C[C@@H]2O[C@@H]2[C@@H]1OC(C)=O)C(=O)[C@@H]3O
- Ratio IC50 [1]: 231

SMILES: CC(=O)O[C@@H]1[C@H](O)[C@H]2[C@@H]3[C@@H](O)[C@@H]4[C@H]([C@H](C)C=C5OC(=O)[C@@](C)(O)[C@@]54C)[C@@]3(C)[C@@H](OC(C)=O)[C@@H](OC(C)=O)[C@@H]2[C@]2(C)[C@@H]1C[C@@H]1O[C@@H]1[C@@H]2OC(C)=O
- Activity [2]: inactive

- IC50 [3]: 0.047 µM
SMILES: CC(=O)O[C@H]1C[C@H]2[C@H]([C@@H]3[C@@H](O)[C@@H]4[C@H]([C@H](C)C=C5OC(=O)[C@@](C)(O)[C@@]54C)[C@]31C)[C@@H](O)C(=O)[C@H]1C[C@@H]3O[C@@H]3[C@H](OC(=O)CC(C)C)[C@@]12C
- Ratio IC50 [4]: 42

- Activity [6]: Active
- IC50 [3]: 0.00088 µM
SMILES: CC(=O)O[C@H]1C[C@H]2[C@H]([C@@H]3[C@@H](O)[C@@H]4[C@H]([C@H](C)[C@@H]5O[C@@]56OC(=O)[C@@](C)(O)[C@]46C)[C@]31C)[C@@H](O)C(=O)[C@H]1C[C@@H]3O[C@@H]3[C@H](OC(=O)CC(C)C)[C@@]12C
- Activity [5]: Non-toxic
- Activity [7]: Active
- Activity [8]: inactive

- IC50 [3]: 3.48 µM
SMILES: CC(=O)O[C@@H]1[C@H]2[C@@H]3C(=O)C(O)=C4C[C@@H]5O[C@@H]5[C@H](OC(C)=O)[C@]4(C)[C@H]3[C@H](OC(C)=O)[C@H](OC(C)=O)[C@]2(C)[C@@H]2[C@@H]1[C@]1(C)C(=C[C@H]2C)OC(=O)[C@@]1(C)O

- IC50 [3]: 0.82 µM
SMILES: CC(=O)O[C@@H]1[C@H]2[C@@H]3C(=O)C(O)=C4C[C@@H]5O[C@@H]5[C@H](OC(C)=O)[C@]4(C)[C@H]3[C@H](OC(C)=O)[C@H](OC(C)=O)[C@]2(C)[C@H]2[C@H](C)[C@@H]3O[C@@]34OC(=O)[C@@](C)(O)[C@]4(C)[C@H]12

- IC50 [3]: 0.0172 µM
SMILES: CC(=O)O[C@@H]1[C@H]2[C@H]3[C@H]([C@H](OC(C)=O)[C@H](OC(C)=O)[C@]2(C)[C@H]2[C@H](C)[C@@H]4O[C@@]45OC(=O)[C@@](C)(O)[C@]5(C)[C@H]12)[C@@]1(C)[C@@H](OC(C)=O)[C@H]2O[C@H]2C[C@]1(O)C(=O)[C@@H]3O

SMILES: CC(=O)O[C@@H]1[C@H]2[C@@H]3[C@@H](OC(C)=O)C(=O)[C@@]4(O)C[C@@H]5O[C@@H]5[C@H](OC(=O)CC(C)C)[C@]4(C)[C@H]3C[C@H](OC(C)=O)[C@]2(C)[C@H]2[C@H](C)[C@@H]3O[C@@]34OC(=O)[C@@](C)(O)[C@]4(C)[C@H]12
- Activity [9]: Non-toxic
- TGI [10]: Active
- IC50 [3]: 0.00045 µM
- Activity [11]: Active
- TGI [12]: Active
- TGI [13]: Active
- Activity [14]: 10%
- Activity [15]: Toxic
- Activity [16]: Active

- IC50 [3]: 0.0156 µM
SMILES: CC(=O)O[C@@H]1[C@H]2[C@H]3[C@H]([C@H](OC(C)=O)[C@H](OC(C)=O)[C@]2(C)[C@H]2[C@H](C)[C@@H]4O[C@@]45OC(=O)[C@@](C)(O)[C@]5(C)[C@H]12)[C@@]1(C)[C@@H](OC(C)=O)[C@H]2O[C@H]2C[C@]1(O)C(=O)[C@@H]3OC(C)=O

- IC50 [3]: 0.0296 µM
SMILES: CC(=O)O[C@@H]1[C@H]2[C@@H]3[C@@H](OC(C)=O)C(=O)[C@@]4(O)C[C@@H]5O[C@@H]5[C@H](OC(C)=O)[C@]4(C)[C@H]3C[C@H](OC(C)=O)[C@]2(C)[C@H]2[C@H](C)[C@@H]3O[C@@]34OC(=O)[C@@](C)(O)[C@]4(C)[C@H]12

SMILES: CC(=O)O[C@H]1[C@H]2[C@H]([C@@H]3[C@@H](O)[C@@H]4[C@H]([C@H](C)[C@@H]5O[C@@]56OC(=O)[C@@](C)(O)[C@]46C)[C@@]3(C)[C@H]1OC(C)=O)[C@@H](O)C(=O)[C@H]1C[C@@H]3O[C@@H]3[C@H](OC(C)=O)[C@]21C
- Ratio IC50 [17]: 734

- IC50 [3]: 0.0145 µM
SMILES: CC(=O)O[C@H]1C[C@H]2[C@H]([C@@H]3[C@@H](O)[C@@H]4[C@H]([C@H](C)[C@@H]5O[C@@]56OC(=O)[C@@](C)(O)[C@]46C)[C@]31C)[C@@H](O)C(=O)[C@H]1C[C@@H]3O[C@@H]3[C@H](OC(C)=O)[C@@]12C

- IC50 [3]: 0.0084 µM
SMILES: CC(=O)O[C@H]1[C@H]2[C@H]([C@@H]3[C@@H](O)[C@@H]4[C@H]([C@H](C)[C@@H]5O[C@@]56OC(=O)[C@@](C)(O)[C@]46C)[C@@]3(C)[C@H]1OC(C)=O)[C@@H](O)C(=O)[C@@]1(O)C[C@@H]3O[C@@H]3[C@H](OC(C)=O)[C@]21C

- IC50 [3]: 0.188 µM
SMILES: CC(=O)O[C@@H]1[C@H]2[C@@H]3[C@@H](O)C(=O)[C@H]4C[C@@H]5O[C@@H]5[C@H](OC(C)=O)[C@]4(C)[C@H]3C[C@H](OC(C)=O)[C@]2(C)[C@H]2[C@H](C)[C@@H]3O[C@@]34OC(=O)[C@@](C)(O)[C@]4(C)[C@H]12

SMILES: CC(=O)O[C@H]1[C@H]2[C@@H]([C@@H](O)[C@@H](O)[C@H]3C[C@@H]4O[C@@H]4[C@H](OC(C)=O)[C@]23C)[C@@H]2[C@@H](O)[C@@H]3[C@H]([C@H](C)C=C4OC(=O)[C@@](C)(O)[C@@]43C)[C@@]2(C)[C@H]1OC(C)=O
- Activity [2]: inactive

- IC50 [3]: 0.685 µM
SMILES: CC(=O)O[C@H]1C[C@H]2[C@H]([C@@H]3[C@@H](O)[C@@H]4[C@H]([C@H](C)[C@@H]5O[C@@]56OC(=O)[C@@](C)(O)[C@]46C)[C@]31C)[C@@H](O)C(=O)[C@H]1C[C@@H]3O[C@@H]3[C@H](O)[C@@]12C
